Screens (PubChem BioAssay)
DENV2 CPE rescue: inhibitors of DENV2 cytopathic effect, primary screen, cell-based, plate reader, single concentration | DENV2-infected cells, cytopathic effect rescue | AID 651640, 2012 | hit rate 1.7% among 350,000 | CPE inhibition, % at 9.99 µM; in the data active = CPE inhibition above about 20%, passing the limit was not always enough; tested in BHK-21 cells
SIRT5 block: SIRT5 desuccinylase inhibitors, primary screen, biochemical, fluorescence imaging, single point, set 5; AID 652115, 2013; inhibition, % at 15 µM; NAD-dependent protein deacylase sirtuin-5, mitochondrial (Homo sapiens), Q9NXA8; hit rate 1.1% among 330,000; Purified SirT5, succinyl-peptide AMC, trypsin-coupled fluorescence; in the data active = inhibition above about 15%
Target sequence (Q9NXA8 whole entry, looked up): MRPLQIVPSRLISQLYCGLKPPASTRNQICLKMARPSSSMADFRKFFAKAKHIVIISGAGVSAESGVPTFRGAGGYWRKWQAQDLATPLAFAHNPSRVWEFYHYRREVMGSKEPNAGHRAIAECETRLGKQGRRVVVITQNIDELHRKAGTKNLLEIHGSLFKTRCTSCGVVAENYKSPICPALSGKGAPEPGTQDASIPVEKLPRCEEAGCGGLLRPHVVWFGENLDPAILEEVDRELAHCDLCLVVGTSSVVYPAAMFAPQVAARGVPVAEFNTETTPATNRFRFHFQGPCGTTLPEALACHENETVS
E-sel inducer: E-selectin induction in HUVECs, primary screen, imaging, HUVEC, immunofluorescence imaging, single point | P16581 | normalized: neutral wells 0, TNF-alpha wells 100 | activation, % at 7.58 µM | hit rate 0.37% among 260,000;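 active = mean E-selectin-positive cell signal at least 10% of the positive control, reached in at least 60% of replicates, without over 20% cell loss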
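Material: HUVEC primary endothelial cells; Amount: 3,000 cells per well; Dosing: single concentration; Medium: EGM-2 growth medium on 0.1% gelatin-coated wells; Read-out basis: percent E-selectin-positive cells; Signal: immunofluorescence imaging; Control set: TNF-alpha, DMSO.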
Large screens that a line does not name were inactive. Compounds with a hit are over-represented: about 2.9% of the library has one in this group of screens.

O=C(Nc1ccc2c(c1)nc1n2CCN(Cc2ccccc2)C1)c1cccs1	none (no result: DENV2 CPE rescue, E-sel inducer)
Cn1c(=O)c2c(-c3ccccc3)n(-c3ccccc3O)cc2n(C)c1=O	none (no result: E-sel inducer)
CCOc1ccc(N(CC(=O)Nc2ccc(Br)cc2)S(C)(=O)=O)cc1	none
O=C(CCl)Nc1ccc(S(=O)(=O)NC2=NCCCCC2)cc1	DENV2 CPE rescue 60 (no result: SIRT5 block)
Cc1ccccc1OCC(=O)OCC(=O)N1CCc2ccccc21	none
CCN1C(Nc2ccccc2)=NC[C@@H]1CC(C)C	DENV2 CPE rescue 22
Cc1noc(C)c1S(=O)(=O)N(C)C[C@@H]1Oc2ccc(NC(=O)Nc3ccc(F)cc3)cc2CC(=O)N([C@@H](C)CO)C[C@H]1C	none (no result: SIRT5 block)
O=C(COC(=O)CN1C(=O)NC2(CCCC2)C1=O)Nc1ccccc1C(F)(F)F	none
O=C(/C=C/c1ccccc1Cl)Nc1ccccc1	none
C[C@H]1NS(=O)(=O)c2cccc(Cl)c2O[C@@H]1c1ccccc1	none (no result: SIRT5 block)
CC(C)C[C@@H]1CC2=C(C(=O)OC(C)(C)O2)[C@H](CCc2ccccc2)O1	DENV2 CPE rescue 29
C[C@H](CO)N1C[C@H](C)[C@@H](CN(C)C(=O)c2ccccc2)Oc2cc(C3=CCCC3)ccc2S1(=O)=O	none
COc1ccc(CN(C)C[C@H]2OCCCC[C@@H](C)Oc3ccc(NC(=O)CCC(F)(F)F)cc3C(=O)N([C@H](C)CO)C[C@@H]2C)cc1	none
C[C@H](NC(=O)C[C@H]1CC[C@H]2[C@@H](COC[C@@H](O)CN2C(=O)Nc2cc(Cl)cc(Cl)c2)O1)c1ccccc1	DENV2 CPE rescue 23
O=C(NCCCNC(=O)c1ccco1)c1ccc(Cl)c(Cl)c1	none
C[C@@H]1CN([C@@H](C)CO)C(=O)c2cc(NS(=O)(=O)c3cccs3)ccc2O[C@@H](C)CCCCO[C@@H]1CN(C)Cc1ccc(C(F)(F)F)cc1	SIRT5 block 19.0
CC1=C(/C=C/C(C)=C/C=C/C(C)=C/CO)C(C)(C)CCC1	DENV2 CPE rescue 122, SIRT5 block 26 (no result: E-sel inducer)
COCC#Cc1ccc([C@@H]2[C@@H](CO)N3CCCCN(C(=O)COC)C[C@H]23)cc1	DENV2 CPE rescue 34
COc1ccc(S(=O)(=O)N(C)C[C@@H]2OCc3ccccc3-c3c(n(C)c4ccccc34)C(=O)N([C@H](C)CO)C[C@H]2C)cc1	SIRT5 block 16
CC1CN(C(=O)c2cccc(S(=O)(=O)NCc3ccccc3)c2)CC(C)O1 (stereo not drawn)	none (no result: E-sel inducer)
C[C@H]1CN([C@@H](C)CO)S(=O)(=O)c2ccc(/C=C/c3ccccc3)cc2O[C@@H]1CN(C)Cc1ccc(C(=O)O)cc1	SIRT5 block 25
CC(C)c1ccc(N2C(=O)CSC23C(=O)N2CCCc4cccc3c42)cc1 (stereo not drawn)	SIRT5 block 17.8 (no result: E-sel inducer)
Cc1ccc(NC(=O)CCc2nc3ccccc3[nH]2)cc1C	none
CN1C(=O)c2cc(NC(=O)C3CCC3)ccc2OC[C@H]2O[C@@H](CC(=O)NCCc3ccncc3)CC[C@H]21	DENV2 CPE rescue 20.6
CC(C)Nc1nc(NC(C)C)nc(C(=O)OCCO)n1	none (no result: SIRT5 block)
CC(C)(C)OC(=O)N(CCc1ccccc1)Cc1ccc(OCc2cccc(NC(=O)C3CCC3)c2)cc1	none (no result: SIRT5 block)
CN1C(=O)c2cc(NC(=O)C3CCC3)ccc2OC[C@@H]2O[C@H](CC(=O)NCCc3ccncc3)CC[C@@H]21	none
CCC(=O)N1CCCCN2[C@H](CO)[C@H](c3ccc(C#CCOC)cc3)[C@H]2C1	none
Cc1nn(-c2ccccc2)nc1CNC(=O)c1ncoc1-c1ccccc1	none (no result: E-sel inducer)
CCC(=O)Nc1ccc2c(c1)C(=O)N(C)[C@H]1CC[C@@H](CC(=O)N[C@@H](C)c3ccccc3)O[C@H]1CO2	DENV2 CPE rescue 71
CN1C(=O)c2cc(NC(=O)c3cnccn3)ccc2OC[C@@H]2O[C@@H](CC(=O)NCC3CCCCC3)CC[C@H]21	DENV2 CPE rescue 30.0
CCCN1C[C@H](C)[C@@H](OC)CN(C)C(=O)c2ccc(NS(C)(=O)=O)cc2OC[C@H]1C	DENV2 CPE rescue 27
O=C(NCCN1CCCCC1)Nc1ccc([N+](=O)[O-])cc1	none (no result: E-sel inducer)
CC1=CN2C(=NC(=O)CC2(C)C(=O)N(CC(=O)NC2CCCC2)Cc2ccccc2)C=C1 (stereo not drawn)	none
C[C@H]1CN([C@@H](C)CO)S(=O)(=O)c2ccc(/C=C/c3ccccc3)cc2O[C@H]1CN(C)C(=O)Nc1ccc(F)cc1	none
CN(C)/C=C(\C#N)C(=O)N/N=C/c1ccc(F)cc1	none (no result: E-sel inducer)
COCC(=O)N1CCCCN2[C@H](C1)[C@@H](c1ccc(C#Cc3ccccc3)cc1)[C@@H]2CO	DENV2 CPE rescue 28
O=C(CCCC(=O)N1CCN(c2ccc([N+](=O)[O-])cc2)CC1)c1ccccc1	none (no result: SIRT5 block, E-sel inducer)
CC12CN3CCN(CC(C3)/C1=N\N=C1/C3CN4CCN(C3)CC1(C)C4)C2	none (no result: DENV2 CPE rescue)
